According to ChEMBL document CHEMBL1133510, “Synthesis and evaluation of novel steroidal oxime inhibitors of P450 17 (17 alpha-hydroxylase/C17-20-lyase) and 5 alpha-reductase types 1 and 2” (J Med Chem, 2000):

Experiments:
[1] = biological target: T1, Thromboxane-A synthase (Homo sapiens) (UniProt P24557); details: 50 uM
T1 sequence (whole entry): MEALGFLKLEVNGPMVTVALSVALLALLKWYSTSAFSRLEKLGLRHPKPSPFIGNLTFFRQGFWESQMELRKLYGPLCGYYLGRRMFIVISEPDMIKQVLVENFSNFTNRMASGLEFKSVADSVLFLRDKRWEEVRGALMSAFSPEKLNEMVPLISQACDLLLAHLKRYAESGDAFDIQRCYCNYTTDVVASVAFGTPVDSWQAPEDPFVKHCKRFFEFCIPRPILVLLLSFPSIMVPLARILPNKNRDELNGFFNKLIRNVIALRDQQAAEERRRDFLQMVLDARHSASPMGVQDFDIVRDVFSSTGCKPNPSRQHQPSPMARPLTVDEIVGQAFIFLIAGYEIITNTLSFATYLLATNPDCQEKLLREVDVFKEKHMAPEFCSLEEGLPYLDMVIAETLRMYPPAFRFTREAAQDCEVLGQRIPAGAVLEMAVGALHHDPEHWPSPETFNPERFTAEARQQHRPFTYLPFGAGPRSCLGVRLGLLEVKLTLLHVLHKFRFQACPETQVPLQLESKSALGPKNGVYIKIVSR

[2] = biological target: T2, Steroid 17-alpha-hydroxylase/17,20 lyase (Rattus norvegicus, UniProt P11715); test: Evaluated for the inhibitory activity towards Cytochrome P450 17 rat enzyme using testicular microsome at 25 uM of substrate (progesterone); set-up: species or system Testis
T2 sequence (P11715 whole entry): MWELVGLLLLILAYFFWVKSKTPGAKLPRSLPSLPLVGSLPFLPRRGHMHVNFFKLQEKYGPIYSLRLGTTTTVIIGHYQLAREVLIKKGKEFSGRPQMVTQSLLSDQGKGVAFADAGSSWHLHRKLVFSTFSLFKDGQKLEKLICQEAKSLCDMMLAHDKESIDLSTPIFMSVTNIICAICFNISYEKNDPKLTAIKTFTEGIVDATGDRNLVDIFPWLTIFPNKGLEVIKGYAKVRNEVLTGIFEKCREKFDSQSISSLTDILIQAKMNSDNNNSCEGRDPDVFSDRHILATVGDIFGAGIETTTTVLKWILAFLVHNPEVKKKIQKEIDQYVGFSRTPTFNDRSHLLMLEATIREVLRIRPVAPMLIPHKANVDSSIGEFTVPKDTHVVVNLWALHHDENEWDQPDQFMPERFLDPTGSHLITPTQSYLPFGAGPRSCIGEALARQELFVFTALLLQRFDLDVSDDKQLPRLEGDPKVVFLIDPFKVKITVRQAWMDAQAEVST
How it was run: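 Testicular microsomes (human for human enzyme, rat for rat enzyme) incubated with progesterone substrate at 25 µM; product measured by RP-HPLC with UV detection. IC50 = concentration giving 50% inhibition, mean of at least two experiments.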

[3] = biological target: T3, Steroid 17-alpha-hydroxylase/17,20 lyase (Homo sapiens, UniProt P05093); test: Evaluated for the inhibitory activity towards Cytochrome P450 17 human enzyme using testicular microsome at 25 uM of substrate (progesterone); set-up: species or system Testis
T3 sequence (P05093 whole entry): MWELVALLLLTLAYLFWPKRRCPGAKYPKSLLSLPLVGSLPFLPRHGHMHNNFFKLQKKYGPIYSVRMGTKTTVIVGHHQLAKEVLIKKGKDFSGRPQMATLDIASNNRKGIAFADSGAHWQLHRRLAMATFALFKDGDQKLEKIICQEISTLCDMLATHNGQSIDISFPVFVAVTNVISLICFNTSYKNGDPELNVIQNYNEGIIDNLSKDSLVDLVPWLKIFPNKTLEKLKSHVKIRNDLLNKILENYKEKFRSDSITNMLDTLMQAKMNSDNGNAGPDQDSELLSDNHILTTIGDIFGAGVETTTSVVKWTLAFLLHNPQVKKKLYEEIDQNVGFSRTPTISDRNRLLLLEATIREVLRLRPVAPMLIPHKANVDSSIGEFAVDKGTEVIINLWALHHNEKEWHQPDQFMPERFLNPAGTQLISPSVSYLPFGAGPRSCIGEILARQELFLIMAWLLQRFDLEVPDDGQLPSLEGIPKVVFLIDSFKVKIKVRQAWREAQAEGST

[4] = biological target: T4, 3-oxo-5-alpha-steroid 4-dehydrogenase 2 (Homo sapiens, UniProt P31213); test: Evaluated for the inhibitory activity against human steroid 5-alpha-reductase type 2 from human BPH tissue at 210 nM of testosterone
T4 sequence (P31213 whole entry): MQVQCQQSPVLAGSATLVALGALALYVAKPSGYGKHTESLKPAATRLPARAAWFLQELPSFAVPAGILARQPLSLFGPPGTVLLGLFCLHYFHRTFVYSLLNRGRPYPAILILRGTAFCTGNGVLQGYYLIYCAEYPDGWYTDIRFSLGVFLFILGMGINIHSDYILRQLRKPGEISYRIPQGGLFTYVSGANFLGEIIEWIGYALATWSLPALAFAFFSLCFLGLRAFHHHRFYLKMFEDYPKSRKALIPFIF
How it was run: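 Enzyme from prostate homogenate of BPH patients, assayed at pH 5.5 with radiolabeled testosterone at 210 nM; product separated by HPLC. IC50 taken as inhibitor concentration giving 50% inhibition; mean of at least two experiments.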

[5] = biological target: T5, 3-oxo-5-alpha-steroid 4-dehydrogenase 1 (Homo sapiens, UniProt P18405); test: Evaluated for the inhibitory activity against human steroid 5-alpha-reductase type I in human DU-145 cell assay at 5 nM of androstenedione; assay type: cell-based
T5 sequence (P18405 whole entry): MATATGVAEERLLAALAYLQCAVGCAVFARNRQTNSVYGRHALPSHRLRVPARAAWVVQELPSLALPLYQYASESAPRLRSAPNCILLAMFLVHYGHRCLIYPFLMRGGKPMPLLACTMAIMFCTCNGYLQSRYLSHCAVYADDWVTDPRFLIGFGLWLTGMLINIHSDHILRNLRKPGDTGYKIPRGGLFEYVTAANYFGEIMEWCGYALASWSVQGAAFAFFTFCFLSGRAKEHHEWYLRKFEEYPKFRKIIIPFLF
How it was run: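 Whole human DU-145 cells as source of type 1 enzyme, incubated with radiolabeled androstenedione at 5 nM; HPLC separation of product. IC50 = inhibitor concentration giving 50% inhibition; mean of at least two experiments.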

[6] = biological target: T3, Steroid 17-alpha-hydroxylase/17,20 lyase; test: Inhibition of Human P450 17 and NADPH-P450 reductase co-expressed in Escherichia coli with 25 uM progesterone
[7] = biological target: T1, Thromboxane-A synthase (Homo sapiens); test: Inhibition of thromboxane synthase P450 TXA2 at 50 uM
How it was run: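 Thromboxane synthase activity measured in citrated human whole blood; inhibitor tested at 50 µM.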

[8] = biological target: T5, 3-oxo-5-alpha-steroid 4-dehydrogenase 1; test: Inhibition of Human steroid 5-alpha-reductase type I expressed in HEK293 cells; assay type: cell-based
How it was run: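 Human 5α-reductase type 1 cDNA (plasmid pRcCMV-I) stably transfected into HEK293 cells, clones chosen under G418. 300 000 cells/well attached overnight at 37 °C, then fresh DMEM/10% FCS containing 5 nM [3H]androstenedione plus inhibitor (1% DMSO) for 30 min. Supernatant extracted with ether, product measured by HPLC. IC50 taken as mean of at least three experiments.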

[9] = biological target: T4, 3-oxo-5-alpha-steroid 4-dehydrogenase 2; test: Inhibition of Human steroid 5-alpha-reductase type II expressed in HEK293 cells; assay type: cell-based
How it was run: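 Stably transfected HEK293 clones expressing full-length human type 1 or type 2 cDNA; 300 000 cells per well attached overnight at 37 °C. Fresh DMEM/10% FCS with 5 nM [3H]androstenedione and inhibitor added, final DMSO 1%. Incubated 30 min (type 1) or 13 min (type 2); supernatant ether-extracted and analysed by HPLC. Mean of at least three experiments.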

[10] = biological target: T6, P450 scc (cholesterol side-chain cleavage enzyme, mitochondrial) (Bos taurus, UniProt P00189); test: Inhibition of P450 scc at 25 uM; details: cattle
T6 sequence (P00189 whole entry): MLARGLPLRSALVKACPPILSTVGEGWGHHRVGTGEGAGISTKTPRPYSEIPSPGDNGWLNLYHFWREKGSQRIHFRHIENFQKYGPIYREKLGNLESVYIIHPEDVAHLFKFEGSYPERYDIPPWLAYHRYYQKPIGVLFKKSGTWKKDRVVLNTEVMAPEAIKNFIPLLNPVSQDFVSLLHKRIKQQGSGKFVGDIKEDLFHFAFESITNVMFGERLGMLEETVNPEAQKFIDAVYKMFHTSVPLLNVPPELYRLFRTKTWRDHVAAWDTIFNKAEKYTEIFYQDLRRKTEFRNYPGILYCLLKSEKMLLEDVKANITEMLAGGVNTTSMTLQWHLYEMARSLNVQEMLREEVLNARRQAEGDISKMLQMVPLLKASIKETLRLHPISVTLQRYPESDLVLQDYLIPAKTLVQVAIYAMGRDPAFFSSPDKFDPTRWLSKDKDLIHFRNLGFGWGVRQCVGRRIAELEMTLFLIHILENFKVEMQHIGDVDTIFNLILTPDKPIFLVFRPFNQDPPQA
How it was run: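 Bovine adrenal P450 scc preparation; inhibitor tested at 25 µM.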

Row | SMILES | IC50 [2] | IC50 [3] | IC50 [4] | IC50 [5] | other results
1 | O=C(O)c1ccc(OCCn2ccnc2)cc1 | – | – | – | – | IC50 [1]: 1.1 µM
2 | C/C(=N/O)C1=CCC2C3CCC4=CC(=O)CCC4(C)C3CCC12C (stereo not given) | > 125 µM | 0.1 µM | > 10 µM | > 10 µM | –
3 | C[C@]12CC[C@H](O)CC1=CC[C@H]1C3CC/C(=C/C=N\O)[C@@]3(C)CC[C@@H]12 (stereo not given in full) | 0.52 µM | 0.077 µM | – | – | IC50 [6]: 0.23 µM; inhibition [7]: 35%
4 | CC12CCC(=O)C=C1CCC1C2CCC2(C)C(C/C=N/O)CCC12 (stereo not given) | 0.3 µM | – | 0.3 µM | 1.95 µM | IC50 [8]: 2.44 µM; IC50 [9]: 0.89 µM
5 | C[C@]12CC[C@H](O)C=C1CC[C@H]1C3CC/C(=C/C=N\O)[C@@]3(C)CC[C@@H]12 (stereo not given in full) | 0.14 µM | 0.18 µM | 0.43 µM | – | –
6 | CC12CCC(O)CC1=CCC1C2CCC2(C)C(C/C=N/O)CCC12 (stereo not given) | 2.76 µM | 0.27 µM | – | – | inhibition at 25 µM [10]: 74%
7 | CC(C)(C)NC(=O)[C@H]1CC[C@H]2[C@@H]3CC[C@H]4NC(=O)C=C[C@]4(C)[C@H]3CC[C@]12C [FINASTERIDE] | – | – | – | 0.04 µM | IC50 [8]: 0.54 µM; IC50 [9]: 0.06 µM

Now from value to compound, other results behind:

Row | IC50 [2] | IC50 [3] | IC50 [4] | SMILES | IC50 [5] | other results
8 | 9.8 µM | 1.18 µM | – | C/C(CC1CCC2C3CC=C4CC(O)CCC4(C)C3CCC12C)=N\O (stereo not given) | – | –
9 | 125 µM | 0.2 µM | – | C/C(=N/O)[C@H]1CC=C2[C@@H]3CC=C4C[C@@H](O)CC[C@]4(C)[C@H]3CC[C@@]21C | – | IC50 [6]: 0.42 µM
10 | > 125 µM | > 2.5 µM | – | CC12CCC(O)CC1=CCC1C2CCC2(C)/C(=C/C=N/O)CCC12 (stereo not given) | – | –
